The results in this text go back to ChEMBL document CHEMBL5653631, “A Potent and Selective ULK1 Inhibitor Suppresses Autophagy and Sensitizes Cancer Cells to Nutrient Stress” (iScience, 2018).

The inhibition is the change of the read-out against control, counted positive when it falls.

In assay [1] the target is Calcium/calmodulin-dependent protein kinase type 1 (Homo sapiens) (UniProt Q14012). The assay can be described thus: Inhibition of human recombinant CaMK1a at 40 nM related to control ULK1.
Calcium/calmodulin-dependent protein kinase type 1 (Homo sapiens), sequence (Q14012 whole entry, looked up): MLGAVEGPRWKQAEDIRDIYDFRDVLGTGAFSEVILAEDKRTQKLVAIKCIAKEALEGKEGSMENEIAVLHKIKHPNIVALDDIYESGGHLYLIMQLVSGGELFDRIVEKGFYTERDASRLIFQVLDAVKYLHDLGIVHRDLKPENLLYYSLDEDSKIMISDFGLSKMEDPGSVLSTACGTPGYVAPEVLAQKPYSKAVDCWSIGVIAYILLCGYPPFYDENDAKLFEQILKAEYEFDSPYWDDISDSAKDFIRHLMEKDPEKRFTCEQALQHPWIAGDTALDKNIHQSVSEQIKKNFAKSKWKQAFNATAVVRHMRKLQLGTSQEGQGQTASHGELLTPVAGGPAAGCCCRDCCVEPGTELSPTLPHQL
The target of assay [2] is Aurora kinase B (Homo sapiens) (UniProt Q96GD4). Briefly: Inhibition of human recombinant AurB at 500 nM in presence of ATP by radiometric assay relative to control. In outline:
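Part of a radiometric in vitro activity panel of 327 recombinant human kinases. Each kinase was tested in duplicate at one inhibitor concentration. Activity remaining was expressed as a percentage of the vehicle control, and percent inhibition was taken as 100 minus that value.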

The target in assay [3] is T1, Serine/threonine-protein kinase Chk1 (Homo sapiens) (UniProt O14757).
T1 sequence (whole entry): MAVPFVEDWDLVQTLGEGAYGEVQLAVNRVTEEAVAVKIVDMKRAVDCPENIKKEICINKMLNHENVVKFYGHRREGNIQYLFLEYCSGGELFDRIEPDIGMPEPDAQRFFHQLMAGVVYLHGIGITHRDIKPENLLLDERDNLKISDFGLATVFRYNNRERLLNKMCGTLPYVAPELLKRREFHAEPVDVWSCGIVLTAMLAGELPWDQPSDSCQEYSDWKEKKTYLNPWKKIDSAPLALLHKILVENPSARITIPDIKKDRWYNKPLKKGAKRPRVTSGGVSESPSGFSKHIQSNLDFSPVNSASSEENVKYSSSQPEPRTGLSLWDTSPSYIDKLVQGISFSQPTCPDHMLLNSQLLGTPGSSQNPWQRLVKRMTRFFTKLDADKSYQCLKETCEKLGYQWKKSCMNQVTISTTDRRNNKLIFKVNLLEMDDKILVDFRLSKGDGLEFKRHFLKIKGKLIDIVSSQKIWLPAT
Briefly: Inhibition of human recombinant CHK1 at 500 nM in presence of ATP by radiometric assay relative to control.

Assay [4] has as its target T2, Receptor-interacting serine/threonine-protein kinase 1 (Homo sapiens) (UniProt Q13546).
T2 sequence (whole entry): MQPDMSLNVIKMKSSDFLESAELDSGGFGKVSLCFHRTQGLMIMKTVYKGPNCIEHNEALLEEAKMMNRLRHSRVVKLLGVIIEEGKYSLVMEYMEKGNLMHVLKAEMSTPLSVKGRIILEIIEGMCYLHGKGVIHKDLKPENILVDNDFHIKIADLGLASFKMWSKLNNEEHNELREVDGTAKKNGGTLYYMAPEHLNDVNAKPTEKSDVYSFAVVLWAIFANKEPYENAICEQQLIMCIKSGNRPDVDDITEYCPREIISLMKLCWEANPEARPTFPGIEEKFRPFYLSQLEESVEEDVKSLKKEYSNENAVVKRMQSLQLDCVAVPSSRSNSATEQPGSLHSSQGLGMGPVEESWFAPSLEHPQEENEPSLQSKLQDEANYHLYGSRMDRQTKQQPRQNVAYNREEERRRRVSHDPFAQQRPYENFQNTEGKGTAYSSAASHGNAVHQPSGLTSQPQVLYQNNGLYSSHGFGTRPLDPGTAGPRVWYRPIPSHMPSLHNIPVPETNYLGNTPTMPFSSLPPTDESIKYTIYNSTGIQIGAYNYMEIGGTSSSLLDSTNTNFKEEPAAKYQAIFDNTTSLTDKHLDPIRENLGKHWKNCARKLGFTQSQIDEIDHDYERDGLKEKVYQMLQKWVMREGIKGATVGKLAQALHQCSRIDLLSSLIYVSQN
The assay can be described thus: Inhibition of human recombinant RIPK1 at 500 nM in presence of ATP by radiometric assay relative to control.

Assay [5] has as its target Tyrosine-protein kinase JAK1 (Homo sapiens) (UniProt P23458). Briefly: Inhibition of human recombinant JAK1 at 15 nM in presence of ATP by radiometric assay relative to control.
Assay [6] addresses Serine/threonine-protein kinase MARK2 (Homo sapiens) (UniProt Q7KZI7). The assay can be described thus: Inhibition of human recombinant MARK2 at 15 nM in presence of ATP by radiometric assay relative to control.
The target in assay [7] is T3, Muscle, skeletal receptor tyrosine-protein kinase (Homo sapiens) (UniProt O15146).
T3 sequence (whole entry): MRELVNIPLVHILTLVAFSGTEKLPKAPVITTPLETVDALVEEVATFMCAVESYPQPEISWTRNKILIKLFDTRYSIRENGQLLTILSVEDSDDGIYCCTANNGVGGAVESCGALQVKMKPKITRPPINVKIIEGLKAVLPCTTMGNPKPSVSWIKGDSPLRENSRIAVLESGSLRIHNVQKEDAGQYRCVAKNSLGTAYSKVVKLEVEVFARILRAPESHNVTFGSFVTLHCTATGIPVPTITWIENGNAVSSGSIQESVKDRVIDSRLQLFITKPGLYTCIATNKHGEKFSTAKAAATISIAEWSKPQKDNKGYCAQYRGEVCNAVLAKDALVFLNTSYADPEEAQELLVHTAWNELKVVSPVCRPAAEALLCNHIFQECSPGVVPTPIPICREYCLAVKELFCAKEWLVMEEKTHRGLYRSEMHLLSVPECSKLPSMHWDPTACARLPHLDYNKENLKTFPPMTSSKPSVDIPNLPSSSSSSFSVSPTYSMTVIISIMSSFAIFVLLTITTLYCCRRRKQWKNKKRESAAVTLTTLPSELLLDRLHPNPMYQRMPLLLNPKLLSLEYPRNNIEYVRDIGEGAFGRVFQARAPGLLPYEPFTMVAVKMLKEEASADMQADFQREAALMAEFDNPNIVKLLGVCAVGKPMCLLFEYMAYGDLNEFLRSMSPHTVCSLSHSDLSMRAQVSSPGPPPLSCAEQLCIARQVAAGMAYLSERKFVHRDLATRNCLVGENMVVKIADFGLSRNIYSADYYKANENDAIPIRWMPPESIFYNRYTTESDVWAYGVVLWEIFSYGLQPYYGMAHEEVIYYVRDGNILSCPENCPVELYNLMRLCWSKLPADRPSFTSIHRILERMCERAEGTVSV
Briefly: Inhibition of human recombinant MUSK at 15 nM in presence of ATP by radiometric assay relative to control.

Each structure is given as a SMILES string.

Tyrosine-protein kinase JAK1 (Homo sapiens), sequence (P23458 whole entry): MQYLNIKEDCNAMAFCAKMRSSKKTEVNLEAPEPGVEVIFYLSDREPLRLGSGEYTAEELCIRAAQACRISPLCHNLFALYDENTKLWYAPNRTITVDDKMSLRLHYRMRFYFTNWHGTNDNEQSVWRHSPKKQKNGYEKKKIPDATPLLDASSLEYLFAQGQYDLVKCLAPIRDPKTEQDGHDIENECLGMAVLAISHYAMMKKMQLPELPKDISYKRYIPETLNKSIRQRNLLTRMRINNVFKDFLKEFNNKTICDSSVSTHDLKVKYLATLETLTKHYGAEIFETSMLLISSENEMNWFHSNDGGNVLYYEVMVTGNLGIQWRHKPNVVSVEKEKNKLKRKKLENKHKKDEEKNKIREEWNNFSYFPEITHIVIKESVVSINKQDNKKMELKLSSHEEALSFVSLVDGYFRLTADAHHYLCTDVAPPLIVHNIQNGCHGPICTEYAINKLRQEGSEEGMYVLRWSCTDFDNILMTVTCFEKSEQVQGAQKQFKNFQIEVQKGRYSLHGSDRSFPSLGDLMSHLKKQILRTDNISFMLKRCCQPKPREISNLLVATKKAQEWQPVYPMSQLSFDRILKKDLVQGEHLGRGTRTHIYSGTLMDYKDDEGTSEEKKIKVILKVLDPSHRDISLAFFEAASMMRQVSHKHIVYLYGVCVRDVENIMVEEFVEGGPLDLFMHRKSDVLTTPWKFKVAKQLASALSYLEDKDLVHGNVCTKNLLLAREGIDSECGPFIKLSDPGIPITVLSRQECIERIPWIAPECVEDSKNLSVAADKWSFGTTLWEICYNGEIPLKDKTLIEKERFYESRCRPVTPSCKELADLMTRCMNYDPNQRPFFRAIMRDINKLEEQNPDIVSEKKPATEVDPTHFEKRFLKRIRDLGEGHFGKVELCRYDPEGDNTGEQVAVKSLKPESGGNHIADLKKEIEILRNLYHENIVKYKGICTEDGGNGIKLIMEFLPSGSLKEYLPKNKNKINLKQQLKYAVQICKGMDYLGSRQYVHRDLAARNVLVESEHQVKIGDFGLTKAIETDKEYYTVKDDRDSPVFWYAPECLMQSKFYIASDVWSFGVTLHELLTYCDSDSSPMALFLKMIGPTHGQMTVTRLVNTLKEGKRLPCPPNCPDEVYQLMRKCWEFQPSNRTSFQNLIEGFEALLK
Aurora kinase B (Homo sapiens), sequence (Q96GD4 whole entry): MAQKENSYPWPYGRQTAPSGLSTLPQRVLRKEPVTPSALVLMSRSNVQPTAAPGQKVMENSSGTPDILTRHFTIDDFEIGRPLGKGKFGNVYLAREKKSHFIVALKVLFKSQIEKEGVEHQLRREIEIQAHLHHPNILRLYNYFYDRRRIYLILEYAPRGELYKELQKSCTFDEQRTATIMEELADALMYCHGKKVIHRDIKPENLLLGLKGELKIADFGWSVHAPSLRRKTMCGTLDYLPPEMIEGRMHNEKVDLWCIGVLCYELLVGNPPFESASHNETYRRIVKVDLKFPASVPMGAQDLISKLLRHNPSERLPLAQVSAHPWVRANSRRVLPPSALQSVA
Serine/threonine-protein kinase MARK2 (Homo sapiens), sequence (Q7KZI7 whole entry): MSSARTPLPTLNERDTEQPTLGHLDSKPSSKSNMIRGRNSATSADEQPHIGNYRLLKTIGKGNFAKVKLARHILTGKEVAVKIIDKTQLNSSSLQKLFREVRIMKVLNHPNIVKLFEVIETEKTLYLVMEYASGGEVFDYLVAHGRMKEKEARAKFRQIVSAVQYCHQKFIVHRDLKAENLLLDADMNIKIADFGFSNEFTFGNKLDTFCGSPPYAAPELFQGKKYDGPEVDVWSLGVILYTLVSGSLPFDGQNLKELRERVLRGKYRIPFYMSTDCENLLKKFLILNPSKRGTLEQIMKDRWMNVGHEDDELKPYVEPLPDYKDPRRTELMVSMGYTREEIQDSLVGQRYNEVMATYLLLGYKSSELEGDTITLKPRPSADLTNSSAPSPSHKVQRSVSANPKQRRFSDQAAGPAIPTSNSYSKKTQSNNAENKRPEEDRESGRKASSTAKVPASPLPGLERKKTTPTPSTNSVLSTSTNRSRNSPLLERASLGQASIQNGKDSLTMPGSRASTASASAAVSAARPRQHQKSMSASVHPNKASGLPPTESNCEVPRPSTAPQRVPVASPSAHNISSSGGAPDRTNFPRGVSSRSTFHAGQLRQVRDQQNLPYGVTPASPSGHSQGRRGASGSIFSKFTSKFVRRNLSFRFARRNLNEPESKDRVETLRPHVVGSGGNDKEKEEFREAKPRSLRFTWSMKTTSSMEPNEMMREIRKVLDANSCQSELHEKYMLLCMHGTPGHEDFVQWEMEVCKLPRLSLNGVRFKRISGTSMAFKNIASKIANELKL

For the compound `O=C(N[C@@H](C1CC1)C(F)(F)F)c1cc(-c2cnn3cc(-c4ccc(F)cc4)cnc23)cs1`, the fold change (FC) in assay [1] was determined as 0.

As for `CNC(=O)c1ccccc1Oc1nc(Nc2cc(OC)c(OC)c(OC)c2)ncc1Br`, the inhibition in assay [2] is 92%; in assay [3], 4%; in assay [4], 7%.

Regarding `CC(C)[C@H](NC(=O)c1cc(-c2cnn3cc(-c4ccc(OCCN5CCCCC5)cc4)cnc23)cs1)C(F)(F)F`, the figures for the inhibition in assay [5], in assay [6] and in assay [7] were 0%, 47% and 0%, respectively.
